pPAFAH FP inh: pPAFAH enzyme inhibitors, primary screen, biochemical, fluorescence polarization, human; recombinant pPAFAH, FP-rhodamine probe fluorescence polarization; inhibition, % at 3.39 µM; hit rate 1.5% among 330,000;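 active = inhibition above the mean inhibition across the screen plus 3 SD, cut at about 25% in these data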;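 also: inhibitors block binding of the rhodamine activity-based probe so polarization drops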
PAFAH1B2 FP inh: PAFAH1B2 enzyme inhibitors, primary screen, biochemical, fluorescence polarization, human | hit rate 1.2% among 340,000 | AID 492953, 2010 | Platelet-activating factor acetylhydrolase IB subunit alpha2 (Homo sapiens), P68402 | recombinant PAFAH1B2, FP-rhodamine activity probe | inhibition, % at 3.39 µM;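 active = inhibition above the mean of all tested compounds plus 3 SD, cut at about 24% in these data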
Apaf1 inhib: inhibitors of human Apaf-1 apoptosome, primary screen, biochemical, DEVD-Rh110 fluorescence, uHTS | reconstituted apoptosome caspase-3 activity | AID 489030, 2010 | inhibition, % at 20 µM | hit rate 0.71% among 330,000; active = inhibition of at least 40% at 20 µM
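Material: reconstituted apoptosome with Apaf-1, cytochrome c, caspase-9, procaspase-3, dATP. Technique: Rh110 fluorescence intensity. Buffer or medium: pH 7.5 Hepes buffer with CHAPS, BSA, DTT. Times: 30 min plus 50 min, RT.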
PAFAH1B3 FP inh: PAFAH1B3 enzyme inhibitors, primary screen, biochemical, fluorescence polarization, human; Platelet-activating factor acetylhydrolase IB subunit alpha1 (Homo sapiens), Q15102; AID 492972, 2010; inhibition, % at 3.39 µM; recombinant PAFAH1B3, FP-rhodamine probe; hit rate 0.28% among 340,000;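 active = inhibition above the screen-wide average of all tested compounds plus 3 SD, cut at about 25% in these data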
PREPL inh: PREPL enzyme inhibitors, primary screen, biochemical, fluorescence polarization; Prolyl endopeptidase-like (Homo sapiens), Q4J6C6; recombinant PREPL, fluorescence polarization activity-based probe; inhibition, % at 5.96 µM; hit rate 0.68% among 320,000
PAFAH2 inh: PAFAH2 enzyme inhibitors, primary screen, biochemical, fluorescence polarization, human. hit rate 0.99% among 340,000. recombinant PAFAH2, FP-rhodamine activity probe. inhibition, % at 3.39 µM. Platelet-activating factor acetylhydrolase 2, cytoplasmic (Homo sapiens), Q99487;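 active = inhibition above the mean over all tested compounds plus 3 SD, cut at about 30% in these data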;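 also: inhibitors block probe labeling of enzyme so polarization drops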
PREPL confirm: human PREPL enzyme inhibitors, confirmation, biochemical, fluorescence polarization | shares compounds with PREPL inh | inhibition, % at 5.96 µM | hit rate 67% among 2,000 | recombinant PREPL, fluorescence polarization activity probe
Large screens that a line does not name were inactive (follow-up assays come after a bar, where shown). Hits are enriched below; roughly 3.5% of the tested compounds scored in any of these assays. Rule as the data show it, unless noted: active = inhibition above about 43%; inactive = the rest.

O=C(c1c[nH]c2ccc(S(=O)(=O)N3CCOCC3)cc2c1=O)N1CCCC1	none
O=C(CN1C(=O)NC2(CCCC2)C1=O)Nc1ccc(F)c([N+](=O)[O-])c1	none
O=C(NC(=S)Nc1ccc(N2CCN(C(=O)c3ccccc3)CC2)cc1)c1cccs1	PREPL inh 51.3 | PREPL confirm inactive
O=c1c2[nH]cnc2n(-c2cccc(F)c2)c(=O)n1Cc1ccccc1	none
O=C1N[C@@H](c2ccccc2)COC(=O)[C@@H](Cc2ccc(F)cc2)C/C=C\C[C@@H]1CC(=O)N(CCO)Cc1ccccc1	PREPL inh 52 | PREPL confirm inactive
CN1CC(=O)N2Cc3[nH]c4ccccc4c3C[C@H]2C1=O	none
COc1cc2c(C#N)c(N3CCN(c4ccccc4OC)CC3)nc(N)c2c(N)n1	PREPL inh 48.9 | PREPL confirm 45.5
Cc1ccccc1NC(=O)CSc1n[nH]c(-c2ccco2)n1	none
Cc1ccc(Nc2nc(NCc3ccco3)c3ccccc3n2)cc1	PREPL inh 57 | PREPL confirm 45
CCCSC1=N/C(=C\c2ccsc2)C(=O)S1	none
CN(C)c1ccc(NC(=O)c2cc3c(=O)n4ccccc4nc3n2C)cc1	PREPL inh 43 | PREPL confirm inactive
CCn1c(O)c(/C=N/N=C/c2ccccc2)c2ccc(C3=NNC(=O)CC3)cc21	PREPL inh 72 | PREPL confirm 65
O=C(NCc1ccco1)c1cccc2c1C(=O)c1ccc(N3CCCC3)cc1S2(=O)=O	none
O=c1[nH]n2c(=O)c3c([nH]c2c1N=Nc1cccc(Cl)c1)CCCC3	pPAFAH FP inh 30.9, PAFAH1B2 FP inh 34.1, PREPL inh 55.4, PAFAH2 inh 30.4 | PREPL confirm 57.6
Cc1cccc(OCC(=O)Nc2ccc(N3CCN(C(=O)c4ccccc4)CC3)cc2)c1C	PREPL inh 53.0 | PREPL confirm 54.4
C=CC(C)(C)c1c2occc2c(O)c2ccc(=O)oc12	none
C(=Nc1ccc(Nc2ccccc2)cc1)c1ccc2ccccc2c1	PREPL inh 95 (no result: Apaf1 inhib) | PREPL confirm inactive
COc1cc(-c2cc(=O)c3c(O)cc(O)cc3o2)ccc1O	none (no result: PAFAH1B2 FP inh, PAFAH1B3 FP inh, PAFAH2 inh)
Cc1ccccc1NC(=S)NC1CC2CCC(C1)N2Cc1ccco1 (centres undefined)	none
Cc1ccc[n+](C2C(c3ccc([N+](=O)[O-])cc3)C(C#N)=C([S-])NC2(O)C2CC2)c1 (centres undefined)	none
CC1CCC(C(C)C)C(OC(=O)C[n+]2cc(-c3ccc(Cl)cc3)n3c2CCCCC3)C1 (centres undefined)	PREPL inh 47 | PREPL confirm 44
Cc1cccc(N2CC(C(=O)NCC3COc4ccccc4O3)CC2=O)c1C (centres undefined)	none
OCc1nc2ccccc2n1CCCCOc1ccccc1	none
CC(C)Cc1cc(C(=O)N2CCC(N3CCC(C(=O)NC4CC4)CC3)CC2)n[nH]1	none
COc1cc(OC)cc(C(=O)Nc2c(C)nn(-c3ccccc3)c2C)c1	none
O=C(Cc1ccc(Cl)cc1)Nc1ccc(N2CCN(C(=O)c3ccco3)CC2)cc1	PREPL inh 47 | PREPL confirm 53
CCOc1ccc(C2C(C#N)=C(N)Oc3cc(O)ccc32)cc1OCC (centres undefined)	none
CCOc1ccccc1C1C2CCCCC2(O)CCN1C(=O)c1cccs1 (centres undefined)	none
c1ccc(N2CCN(c3nc(NCc4ccco4)c4ccccc4n3)CC2)cc1	PREPL inh 56 | PREPL confirm 56
COC(=O)C1=C(NC(=O)COc2ccc3ccccc3c2)CCS1	PREPL inh 58.0 | PREPL confirm inactive
COc1cc(/C=N\Nc2nc3ccccc3[nH]2)cc(OC)c1OC	PREPL inh 43 | PREPL confirm inactive
Cc1cc(C)cc(NC(=S)Nc2cccc3ccccc23)c1	none
